The results in this text go back to ChEMBL document CHEMBL2439952, “Synthesis and anti-Trypanosoma cruzi activity of naphthoquinone-containing triazoles: electrochemical studies on the effects of the quinoidal moiety” (Bioorg Med Chem, 2013).

Data set [1] relates to Trypanosoma cruzi. Put plainly: Antitrypanosomal activity against trypomastigote form of Trypanosoma cruzi Y assessed as parasite growth inhibition after 24 hrs by Neubauer cell counting method. The format is functional, organism-based.
Data set [2] can be described thus: Selectivity index, ratio of LC50 for mouse HMC to IC50 for trypomastigote form of Trypanosoma cruzi Y. A digest of the protocol: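 Ratio of 24 h LC50 to 24 h IC50. The LC50 came from PrestoBlue on primary mouse embryo heart muscle cells. The IC50 came from Y strain bloodstream trypomastigotes taken at peak parasitaemia from infected albino mice, isolated by differential centrifugation, and held at 10^7 cells/mL in DME with 10% mouse blood. DMSO was at most 0.5%.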

Data set [3] is described as follows: Cytotoxicity against mouse HMC after 24 hrs by PrestoBlue staining-based assay. As to conditions: mouse HMC cells, read-out: LC50. In short, it runs like this:
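Primary heart muscle cells from 18-day-old mouse embryo hearts, dissociated with trypsin and collagenase in PBS pH 7.2. Seeded at 6x10^4 cells/well in RPMI-1640 (pH 7.2), 10% FBS, 2 mM glutamine, 24 h, 37°C. Treated 24 h at 37°C in phenol-red-free supplemented medium. PrestoBlue 5 h, read at 570 and 600 nm. LC50 = concentration damaging 50% of cells versus untreated.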

Data set [4] deals with Trypanosoma cruzi. The experiment in a line: Potency index, ratio of benznidazole IC50 to compound IC50 for trypomastigote form of Trypanosoma cruzi Y. The format is functional.

Where only a bound is given, the exact number is not on record here.

As for `CCCCCc1cn(C2CC(C)(C)OC3=C2C(=O)c2ccccc2C3=O)nn1` (stereo not given), in data set [1], the IC50 was greater than 4000 µM.
Same read-out and setting: the figure for `O=C1C(Br)=C(NCc2cn(CCCN3C(=O)c4ccccc4C3=O)nn2)C(=O)c2ccccc21` is greater than 4000 µM.
For the compound `CC1(C)OC2=C(C(=O)C(=O)c3ccccc32)C1n1cc(CNC2=C(Cl)C(=O)c3ccccc3C2=O)nn1` (stereo not given), the Ratio LC50/IC50 in data set [2] came to 34.3. Besides, the CC50 at 24 h in data set [3] worked out at 282 µM. In data set [4], the “Ratio IC50” value turned out to be 12. Further, the IC50 in data set [1] turned out to be 8.2 µM.
Consider `CCC(C)(O)c1cn(C2CC(C)(C)OC3=C2C(=O)c2ccccc2C3=O)nn1` (stereo not given), for which the IC50 in data set [1] is greater than 500 µM.
Still for that read-out and setting: the figure for `CC1(C)OC2=C(C(=O)/C(=N\O)c3ccccc32)C1n1cc(-c2ccccc2)nn1` (stereo not given) is greater than 3200 µM; for `CC1(C)OC2=C(C(=O)C(=O)c3ccccc32)C1n1cc(-c2ccccc2)nn1` (stereo not given) it is 17.3 µM; for `CC1(C)CC(n2cc(C3CCCCC3)nn2)C2=C(O1)C(=O)c1ccccc1C2=O` (stereo not given) it is greater than 2000 µM.
Same read-out and setting: with `CC1(C)OC2=C(C(=O)c3ccccc3C2=O)C1n1cc(C2CCCCC2)nn1` (stereo not given) the figure was greater than 1500 µM.
On the same count and under the same terms, the figure for `CCC(C)(O)c1cn(C2C3=C(OC2(C)C)C(=O)c2ccccc2C3=O)nn1` (stereo not given) is greater than 4000 µM; for `O=C1C=C(NCc2cn(CCCN3C(=O)c4ccccc4C3=O)nn2)C(=O)c2ccccc21` it is greater than 4000 µM.
Take `O=C1C=C(NCc2cn(CCCCN3C(=O)c4ccccc4C3=O)nn2)C(=O)c2ccccc21`: the IC50 in data set [1] is greater than 4000 µM.
On the same count and under the same terms, with `O=C1C=C(NCc2cn(CCN3C(=O)c4ccccc4C3=O)nn2)C(=O)c2ccccc21` the figure was greater than 4000 µM.
Same read-out and setting: the figure for `O=C1C(Cl)=C(NCc2cn(CCCN3C(=O)c4ccccc4C3=O)nn2)C(=O)c2ccccc21` is greater than 4000 µM.
Same read-out and setting: the figure for `O=C1C=C(NCc2cn(-c3cccc([N+](=O)[O-])c3)nn2)C(=O)c2ccccc21` is greater than 4000 µM; for `O=C1C(Br)=C(NCc2cn(CCN3C(=O)c4ccccc4C3=O)nn2)C(=O)c2ccccc21` it is greater than 4000 µM; for `O=C1C(Cl)=C(NCc2cn(CCN3C(=O)c4ccccc4C3=O)nn2)C(=O)c2ccccc21` it is greater than 4000 µM.
Turning to `CC1(C)OC2=C(C(=O)C(=O)c3ccccc32)C1n1cc(CNC2=CC(=O)c3ccccc3C2=O)nn1` (stereo not given), in data set [2], the Ratio LC50/IC50 was less than 1.5. Moreover, the CC50 at 24 h in data set [3] is less than 125 µM. The IC50 in data set [1] was 80.8 µM.
In the case of `CC1(C)Oc2c(c3nccnc3c3ccccc23)C1n1cc(-c2ccccc2)nn1` (stereo not given), the IC50 in data set [1] was greater than 4000 µM.
On the same count and under the same terms, with `CC1(C)Oc2c(c3nc4ccccc4nc3c3ccccc23)C1n1cc(-c2ccccc2)nn1` (stereo not given) the figure was greater than 1500 µM.
Still for that read-out and setting: the figure for `CC1(C)OC2=C(C(=O)c3ccccc3C2=O)C1n1cc(-c2ccccc2)nn1` (stereo not given) is greater than 4000 µM.
As to `CC1(C)CC(N=[N+]=[N-])C2=C(O1)C(=O)c1ccccc1C2=O` (stereo not given), in data set [1], the IC50 turned out to be 318 µM.
Regarding `O=C1C(Br)=C(NCc2cn(CN3C(=O)c4ccccc4C3=O)nn2)C(=O)c2ccccc21`, the half-maximal inhibitory concentration (IC50) in data set [1] is greater than 4000 µM.
On the same count and under the same terms, with `O=C1C(Br)=C(NCc2cn(-c3cccc([N+](=O)[O-])c3)nn2)C(=O)c2ccccc21` the figure was greater than 4000 µM.
The same measure, in the same setting: the figure for `O=C1C=C(NCc2cn(CN3C(=O)c4ccccc4C3=O)nn2)C(=O)c2ccccc21` is greater than 4000 µM.
With `CC1(C)OC2=C(C(=O)C(=O)c3ccccc32)C1n1cc(CNC2=C(Br)C(=O)c3ccccc3C2=O)nn1` (stereo not given), in data set [2], the Ratio LC50/IC50 was determined as 9.3. In addition, in data set [3], the CC50 at 24 h stood at 63.1 µM. In data set [4], the “Ratio IC50” value is 15. Besides, in data set [1], the half-inhibitory concentration (IC50) was found to be 6.8 µM.
As for `CCCCCCc1cn(C2C3=C(OC2(C)C)C(=O)c2ccccc2C3=O)nn1` (stereo not given), the IC50 in data set [1] is greater than 2000 µM.
Still for that read-out and setting: with `O=C1C(Cl)=C(NCc2cn(CN3C(=O)c4ccccc4C3=O)nn2)C(=O)c2ccccc21` the figure was greater than 4000 µM.
